This passage reports IC50 results from article PMC10653054 (ACS Omega, 2023).

This assay deals with normal human dermal fibroblast (HDF) cells. Put plainly: MTT cytotoxicity assay, normal HDF cells. Conditions: 48 h, read-out: In vitro antiproliferative effects (IC50) HDF. It is filed as cell-based. An outline of the steps:
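Cells came from the National Cell Bank of Iran and were grown in RPMI-1640 or DMEM with 10% FBS at 37 °C, 5% CO2 and 100% humidity. Test compounds in 0.1% DMSO (n = 3) were incubated 48 h, then MTT for 3 h, with formazan OD read at 570 nm. Controls were 0.1% DMSO (negative) and etoposide (positive). IC50 came from dose–response curves, mean ± SE of at least three independent experiments.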

For the compound `O=c1[nH]nc(O)c2c(-c3ccc([N+](=O)[O-])cc3)c3n(c12)CCn1cccc1-3` [7n, 11-Hydroxy-12-(4-nitrophenyl)-5,6-dihydropyrrolo[2″,1″:3′,4′]pyrazino[1′,2′:1,5] pyrrolo[2,3-d]pyridazin-8(9H)-one], the IC50 was more than 100 µM.
The same measure for `O=c1[nH]nc(O)c2c(-c3ccc(F)cc3)c3n(c12)CCn1cccc1-3` [7h, 12-(4-Fluorophenyl)-11-hydroxy-5,6-dihydropyrrolo[2″,1″:3′,4′]pyrazino[1′,2′:1,5] pyrrolo[2,3-d]pyridazin-8(9H)-one]: more than 100 µM; for `COC(=O)c1c(-c2cccc(C)c2)c2n(c1C(=O)OC)CCn1cccc1-2` [5e, Dimethyl-1-(3-tolyl)-5,6-dihydrodipyrrolo[1,2-a:2′,1′-c]pyrazine-2,3-dicarboxylate]: more than 100 µM; for `COC(=O)c1c(-c2ccc(O)c(OC)c2)c2n(c1C(=O)OC)CCn1cccc1-2` [5q, Dimethyl-1-(4-hydroxy-3-methoxyphenyl)-5,6-dihydrodipyrrolo[1,2-a:2′,1′-c]pyrazine-2,3-dicarboxylate]: more than 100 µM.
Turning to `O=c1[nH]nc(O)c2c(-c3ccc(Br)cc3)c3n(c12)CCn1cccc1-3` [7l, 12-(4-Bromophenyl)-11-hydroxy-5,6-dihydropyrrolo[2″,1″:3′,4′]pyrazino[1′,2′:1,5] pyrrolo[2,3-d]pyridazin-8(9H)-one], the IC50 was more than 100 µM.
With `COC(=O)c1c(-c2ccc(Cl)cc2Cl)c2n(c1C(=O)OC)CCn1cccc1-2` [5r, Dimethyl-1-(2,4-dichlorophenyl)-5,6-dihydrodipyrrolo[1,2-a:2′,1′-c]pyrazine-2,3-dicarboxylate], the IC50 was more than 100 µM.
The same measure for `COC(=O)c1c(-c2cc(OC)c(OC)c(OC)c2)c2n(c1C(=O)OC)CCn1cccc1-2` [5s, Dimethyl-1-(3,4,5-trimethoxyphenyl)-5,6-dihydrodipyrrolo[1,2-a:2′,1′-c]pyrazine-2,3-dicarboxylate]: more than 100 µM; for `COc1cccc(-c2c3n(c4c(=O)[nH]nc(O)c24)CCn2cccc2-3)c1` [7f, 11-Hydroxy-12-(3-methoxyphenyl)-5,6-dihydropyrrolo[2″,1″:3′,4′]pyrazino[1′,2′:1,5] pyrrolo[2,3-d]pyridazin-8(9H)-one]: more than 100 µM.
The same measure for `COc1cc(-c2c3n(c4c(=O)[nH]nc(O)c24)CCn2cccc2-3)cc(OC)c1OC` [7q, 11-Hydroxy-12-(3,4,5-trimethoxyphenyl)-5,6-dihydropyrrolo[2″,1″:3′,4′]pyrazino [1′,2′:1,5]pyrrolo[2,3-d]pyridazin-8(9H)-one]: more than 100 µM.
The same measure for `Cc1ccccc1-c1c2n(c3c(=O)[nH]nc(O)c13)CCn1cccc1-2` [7c, 11-Hydroxy-12-(o-tolyl)-5,6-dihydropyrrolo[2″,1″:3′,4′]pyrazino[1′,2′:1,5]pyrrolo[2,3-d] pyridazin-8(9H)-one]: more than 100 µM; for `COC(=O)c1c(-c2cccc(O)c2)c2n(c1C(=O)OC)CCn1cccc1-2` [5c, Dimethyl-1-(3-hydroxyphenyl)-5,6-dihydrodipyrrolo[1,2-a:2′,1′-c]pyrazine-2,3-dicarboxylate]: more than 100 µM; for `Cc1cccc(-c2c3n(c4c(=O)[nH]nc(O)c24)CCn2cccc2-3)c1` [7d, 11-Hydroxy-12-(m-tolyl)-5,6-dihydropyrrolo[2″,1″:3′,4′]pyrazino[1′,2′:1,5]pyrrolo[2,3-d] pyridazin-8(9H)-one]: more than 100 µM.
Take `COC(=O)c1c(-c2ccc(Cl)cc2)c2n(c1C(=O)OC)CCn1cccc1-2` [5l, Dimethyl-1-(4-chlorophenyl)-5,6-dihydrodipyrrolo[1,2-a:2′,1′-c]pyrazine-2,3-dicarboxylate]: the IC50 was more than 100 µM.
Then `COC(=O)c1c(-c2cccc(OC)c2)c2n(c1C(=O)OC)CCn1cccc1-2` [5g, Dimethyl-1-(3-methoxyphenyl)-5,6-dihydrodipyrrolo[1,2-a:2′,1′-c]pyrazine-2,3-dicarboxylate], with more than 100 µM; and `COC(=O)c1c(-c2ccc(Br)cc2)c2n(c1C(=O)OC)CCn1cccc1-2` [5n, Dimethyl-1-(4-bromophenyl)-5,6-dihydrodipyrrolo[1,2-a:2′,1′-c]pyrazine-2,3-dicarboxylate], with more than 100 µM; and `O=c1[nH]nc(O)c2c(-c3ccccc3)c3n(c12)CCn1cccc1-3` [7a, 11-Hydroxy-12-phenyl-5,6-dihydropyrrolo[2″,1″:3′,4′]pyrazino[1′,2′:1,5]pyrrolo[2,3-d] pyridazin-8(9H)-one], with more than 100 µM.
Then `COC(=O)c1c(-c2ccccc2C)c2n(c1C(=O)OC)CCn1cccc1-2` [5d, Dimethyl-1-(2-tolyl)-5,6-dihydrodipyrrolo[1,2-a:2′,1′-c]pyrazine-2,3-dicarboxylate], with more than 100 µM; and `O=c1[nH]nc(O)c2c(-c3cccc(O)c3)c3n(c12)CCn1cccc1-3` [7b, 11-Hydroxy-12-(3-hydroxyphenyl)-5,6-dihydropyrrolo[2″,1″:3′,4′]pyrazino[1′,2′:1,5] pyrrolo[2,3-d]pyridazin-8(9H)-one], with more than 100 µM.
The same measure for `COC(=O)c1c(-c2ccc(F)cc2)c2n(c1C(=O)OC)CCn1cccc1-2` [5j, Dimethyl-1-(4-fluorophenyl)-5,6-dihydrodipyrrolo[1,2-a:2′,1′-c]pyrazine-2,3-dicarboxylate]: more than 100 µM.
Regarding `COC(=O)c1c(-c2cccc([N+](=O)[O-])c2)c2n(c1C(=O)OC)CCn1cccc1-2` [5o, Dimethyl-1-(3-nitrophenyl)-5,6-dihydrodipyrrolo[1,2-a:2′,1′-c]pyrazine-2,3-dicarboxylate], the IC50 is more than 100 µM.
Turning to `COc1ccc(-c2c3n(c4c(=O)[nH]nc(O)c24)CCn2cccc2-3)cc1` [7g, 11-Hydroxy-12-(4-methoxyphenyl)-5,6-dihydropyrrolo[2″,1″:3′,4′]pyrazino[1′,2′:1,5] pyrrolo[2,3-d]pyridazin-8(9H)-one], the IC50 is more than 100 µM.
Take `COC(=O)c1c(-c2ccccc2)c2n(c1C(=O)OC)CCn1cccc1-2` [5a, Dimethyl-1-phenyl-5,6-dihydrodipyrrolo[1,2-a:2′,1′-c]pyrazine-2,3-dicarboxylate]: the half-maximal inhibitory concentration (IC50) was more than 100 µM.
For `O=c1[nH]nc(O)c2c(-c3cccc(Cl)c3)c3n(c12)CCn1cccc1-3` [7i, 12-(3-Chlorophenyl)-11-hydroxy-5,6-dihydropyrrolo[2″,1″:3′,4′]pyrazino[1′,2′:1,5]pyrrolo [2,3-d]pyridazin-8(9H)-one], the IC50 was more than 100 µM.
Then `COC(=O)c1c(-c2ccccc2O)c2n(c1C(=O)OC)CCn1cccc1-2` [5b, Dimethyl-1-(2-hydroxyphenyl)-5,6-dihydrodipyrrolo[1,2-a:2′,1′-c]pyrazine-2,3-dicarboxylate], with more than 100 µM.
As to `COC(=O)c1c(-c2cccc(Br)c2)c2n(c1C(=O)OC)CCn1cccc1-2` [5m, Dimethyl-1-(3-bromophenyl)-5,6-dihydrodipyrrolo[1,2-a:2′,1′-c]pyrazine-2,3-dicarboxylate], the half-maximal inhibitory concentration (IC50) was more than 100 µM.
The same measure for `COC(=O)c1c(-c2cccc(Cl)c2)c2n(c1C(=O)OC)CCn1cccc1-2` [5k, Dimethyl-1-(3-chlorophenyl)-5,6-dihydrodipyrrolo[1,2-a:2′,1′-c]pyrazine-2,3-dicarboxylate]: more than 100 µM; for `COc1cc([C@@H]2c3cc4c(cc3[C@@H](O[C@@H]3O[C@@H]5CO[C@@H](C)O[C@H]5[C@H](O)[C@H]3O)[C@H]3COC(=O)[C@H]23)OCO4)cc(OC)c1O` [etoposide, reference compound]: more than 100 µM; for `O=c1[nH]nc(O)c2c(-c3cccc(Br)c3)c3n(c12)CCn1cccc1-3` [7k, 12-(3-Bromophenyl)-11-hydroxy-5,6-dihydropyrrolo[2″,1″:3′,4′]pyrazino[1′,2′:1,5]pyrrolo [2,3-d]pyridazin-8(9H)-one]: more than 100 µM.
Then `COC(=O)c1c(-c2ccc(C)cc2)c2n(c1C(=O)OC)CCn1cccc1-2` [5f, Dimethyl-1-(4-tolyl)-5,6-dihydrodipyrrolo[1,2-a:2′,1′-c]pyrazine-2,3-dicarboxylate], with more than 100 µM; and `O=c1[nH]nc(O)c2c(-c3ccc(Cl)cc3)c3n(c12)CCn1cccc1-3` [7j, 12-(4-Chlorophenyl)-11-hydroxy-5,6-dihydropyrrolo[2″,1″:3′,4′]pyrazino[1′,2′:1,5] pyrrolo[2,3-d]pyridazin-8(9H)-one], with more than 100 µM.
In the case of `COC(=O)c1c(-c2ccc([N+](=O)[O-])cc2)c2n(c1C(=O)OC)CCn1cccc1-2` [5p, Dimethyl-1-(4-nitrophenyl)-5,6-dihydrodipyrrolo[1,2-a:2′,1′-c]pyrazine-2,3-dicarboxylate], the IC50 is more than 100 µM.
The same measure for `COC(=O)c1c(-c2ccccc2F)c2n(c1C(=O)OC)CCn1cccc1-2` [5i, Dimethyl-1-(2-fluorophenyl)-5,6-dihydrodipyrrolo[1,2-a:2′,1′-c]pyrazine-2,3-dicarboxylate]: more than 100 µM; for `Cc1ccc(-c2c3n(c4c(=O)[nH]nc(O)c24)CCn2cccc2-3)cc1` [7e, 11-Hydroxy-12-(p-tolyl)-5,6-dihydropyrrolo[2″,1″:3′,4′]pyrazino[1′,2′:1,5]pyrrolo[2,3-d] pyridazin-8(9H)-one]: more than 100 µM.
The same measure for `COc1cc(-c2c3n(c4c(=O)[nH]nc(O)c24)CCn2cccc2-3)ccc1O` [7o, 11-Hydroxy-12-(4-hydroxy-3-methoxyphenyl)-5,6-dihydropyrrolo[2″,1″:3′,4′]pyrazino [1′,2′:1,5]pyrrolo[2,3-d]pyridazin-8(9H)-one]: more than 100 µM.
For the compound `COC(=O)c1c(-c2ccc(OC)cc2)c2n(c1C(=O)OC)CCn1cccc1-2` [5h, Dimethyl-1-(4-methoxyphenyl)-5,6-dihydrodipyrrolo[1,2-a:2′,1′-c]pyrazine-2,3-dicarboxylate], the IC50 is more than 100 µM.
The same measure for `O=c1[nH]nc(O)c2c(-c3ccc(Cl)cc3Cl)c3n(c12)CCn1cccc1-3` [7p, 12-(2,4-Dichlorophenyl)-11-hydroxy-5,6-dihydropyrrolo[2″,1″:3′,4′]pyrazino [1′,2′:1,5]pyrrolo[2,3-d]pyridazin-8(9H)-one]: more than 100 µM.
